KCNQ1 block: inhibitors of human KCNQ1 channel, primary screen, cell-based, thallium flux, high-throughput | CHO-K1 KCNQ1, FluxOR thallium flux fluorescence; stronger effect = higher value | AID 2642, 2010 | Potassium voltage-gated channel subfamily KQT member 1 (Homo sapiens), P51787 | B-score at 10 µM | 310,000 tested, 1.3% active;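 active = compounds whose thallium flux B-score, printed positive for inhibition, exceeds three library SD while starting fluorescence stays within three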;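 also: channel opened by potassium depolarization with thallium stimulus after 20 min compound exposure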
hERG rescue: hERG rescue from dofetilide block, primary screen, cell-based, CHO-hERG, FluxOR thallium flux, dofetilide IC70; activation (rescue from dofetilide block), less the hit threshold, % at 10 µM; 310,000 tested, 0.51% active; AID 1511, 2009; dofetilide IC70 present; Voltage-gated inwardly rectifying potassium channel KCNH2 (Homo sapiens), Q12809;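 active = activation above the mean of controls blocked by dofetilide plus 5 SD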;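 also: thallium influx through hERG after potassium depolarization seen as dye fluorescence rise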
KCNQ1 pot: potentiators or activators of KCNQ1 channel, primary screen, cell-based, thallium flux, high-throughput; CHO-K1 KCNQ1, thallium flux FluxOR fluorescence; stronger effect = higher value; B-score at 10 µM; 310,000 tested, 0.35% active; AID 2648, 2010;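 active = fluorescence ratio B-score, a plate-corrected score, at least three library SD, with initial intensity B-score within 5 SD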
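Doses: Single concentration per compound, DMSO matched to controls | Test system: KCNQ1-transfected CHO-K1 cells | Timing: 90 min dye loading and 20 min compound exposure, both at room temperature | Measured by: Kinetic FluxOR thallium fluorescence, 10-s 1-Hz baseline, 110-s post-stimulus read | Medium: Assay buffer with matched DMSO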
KCNK9 inh: KCNK9 potassium channel inhibitors, primary screen, HEK293 cells, thallium flux; 310,000 tested, 1.2% active; FluxOR thallium flux fluorescence; stronger effect = lower value; B-score at 10 µM; Potassium channel subfamily K member 9 (Homo sapiens), Q9NPC2;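 active = ratio B-score over 3 SD below the library mean, with starting fluorescence within 5 SD of its mean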;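 also: negative B-score means less thallium flux so channel inhibition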
KCNK3 block: human KCNK3 channel inhibitors, primary screen, CHO cells, FluxOR thallium flux, B-score. B-score at 10 µM. 340,000 tested, 0.84% active. FluxOR fluorescence; stronger effect = lower value. Potassium channel subfamily K member 3 (Homo sapiens), O14649;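 active = B-score under library mean minus 4 SD, starting fluorescence ratio at most library mean plus 5 SD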;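 also: more negative B-score means stronger inhibition of thallium flux through KCNK3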
KCNK9 inh conf: KCNK9 potassium channel inhibitors, confirmation, HEK293 cells, thallium flux, duplicate; FluxOR thallium flux fluorescence; AID 492992, 2010; 4,900 tested, 43% active; shares compounds with KCNK9 inh; inhibition, % at 10 µM;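 active = thallium signal inhibited by more than 5 SD of the compound-free buffer control wells, on both duplicate plates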;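 also: 0% = assay buffer control wells without compound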
Kir21 sel: mouse Kir2.1 channel inhibition, confirmation, selectivity assay for KCNK9 modulator project, cell-based, HEK293, thallium flux. shares compounds with KCNK9 inh. Kir2.1 cells, FluxOR thallium flux fluorescence. inhibition, % at 10 µM. 4,900 tested, 4% active. AID 492993, 2010;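 active = thallium signal drop more than 5 SD beyond the mean of the no-compound control wells, seen in both duplicate plates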;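 also: signal is fluorescence rise after thallium addition divided by baseline fluorescence; plate controls were assay buffer only for no effect and full block by chlorpromazine control for full effect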
Target sequence (P35561 whole entry, looked up): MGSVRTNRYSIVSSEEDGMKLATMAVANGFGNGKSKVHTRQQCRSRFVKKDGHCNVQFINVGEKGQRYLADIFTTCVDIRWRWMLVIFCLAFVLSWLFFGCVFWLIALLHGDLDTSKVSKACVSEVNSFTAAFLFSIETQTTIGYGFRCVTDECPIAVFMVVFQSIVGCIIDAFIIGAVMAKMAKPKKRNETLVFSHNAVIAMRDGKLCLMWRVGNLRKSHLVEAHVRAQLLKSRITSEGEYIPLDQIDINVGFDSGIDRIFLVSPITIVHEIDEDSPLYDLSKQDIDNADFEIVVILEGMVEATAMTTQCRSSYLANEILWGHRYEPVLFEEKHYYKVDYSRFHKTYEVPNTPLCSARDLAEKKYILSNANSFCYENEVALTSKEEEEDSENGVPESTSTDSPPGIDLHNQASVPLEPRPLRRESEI
HEK293 Tl ctr: thallium flux in non-induced HEK293 cells, confirmation, counter-screen for KCNK9 inhibitor project, cell-based, second counter screen, non-induced KCNK9-HEK293; shares compounds with KCNK9 inh; FluxOR thallium flux; inhibition, % at 10 µM; 4,900 tested, 40% active; AID 492997, 2010;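 active = thallium signal drop beyond 5 SD of the untreated control mean, on both duplicate plates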;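 also: plate controls were buffer only IC0 wells for no effect and SID17386958 at its maximal inhibitory level for full effect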
An asterisk follows results filed as active; i = inactive; . = not tested or not shown. This is a sample that favours compounds with a hit; in the whole collection about 3.1% have one here.

SMILES | KCNQ1 block | hERG rescue | KCNQ1 pot | KCNK9 inh | KCNK3 block | KCNK9 inh conf | Kir21 sel | HEK293 Tl ctr
O=C1N=c2ccc(Br)cc2=C1c1sc(=S)n(NS(=O)(=O)c2ccccc2)c1O | i | -8.5 | i | i | i | i | i | i
Cc1nn(-c2ccccc2)c(N)c1Sc1ccc([N+](=O)[O-])cc1 | i | -16.3 | i | -13.1* | i | 73.0%* | i | 33.5%*
COc1ccc(NC(=O)CC2CC3CCC2C3)cc1S(=O)(=O)N1CCOCC1 (stereo not drawn) | . | . | . | . | i | . | . | .
CC(C)=CCC[C@](C)(O[C@@H]1O[C@H](CO[C@@H]2OC[C@H](O[C@@H]3OC[C@@H](O)[C@H](O)[C@H]3O)[C@H](O)[C@H]2O)[C@@H](O)[C@H](O)[C@H]1O)C1CC[C@]2(C)C1[C@H](O)CC1[C@@]3(C)CC[C@H](O)C(C)(C)C3[C@@H](O)C[C@]12C (stereo partly drawn) | . | . | . | . | i | . | . | .
Cc1cccc(N2C(=O)C3CCC(c4ccccc4)CC3C2=O)c1 (stereo not drawn) | i | -0.8 | i | i | i | i | i | i
O=C(c1ccccc1Cl)N1N=C(c2ccc(Br)cc2)CC1c1nc2ccccc2[nH]1 (stereo not drawn) | i | -7.2 | i | -8.94* | i | 35.5%* | i | 29.5%*
CCNCC(=O)N1c2ccccc2CCc2ccc(NC(C)=O)cc21 | i | -2.3 | i | i | i | . | . | .
O=C(Nc1ccc(Cl)c(Cl)c1)C1CCN(C(=O)c2ccco2)CC1 | i | -15.5 | i | i | i | . | . | .
CC(=O)Nc1cccc2c1C(=O)N(c1ccc(OC(C)=O)cc1)C2=O | i | -6.9 | i | i | i | . | . | .
Cc1[nH]n(C2=NCCS2)c(=O)c1N=Nc1ccccc1 | i | -15.9 | i | -11.5* | i | i | i | 31.5%*
Cc1ccc(-c2nnc(CSc3nc(C(C)C)nc4sc(C)c(C)c34)o2)cc1 | i | -12.3 | i | i | i | i | i | i
Cc1cc(C)cc(NC2=CC(=O)CC(c3ccco3)C2)c1 (stereo not drawn) | i | -6.3 | i | -12.1* | i | 37.0%* | i | 23.5%*
O=C(c1cc(-c2ccccc2Cl)nc2ccccc12)N1CCC1 | i | -17.1 | i | i | i | . | . | .
C/C(=C\c1ccccc1)C(=O)N1CCN(c2cccc(C(F)(F)F)c2)CC1 | i | -9.6 | i | i | i | i | i | i
CCN(C(=O)c1ccc2c(Cl)c3c(nc2c1)CCC3)c1ccc(C)c(C)c1 | i | -16.0 | i | i | i | i | i | i
C=CC[C@H](CC(=O)NCCO)C(=O)N[C@H](COC(=O)[C@@H](CC=C)Cc1ccc(F)cc1)Cc1ccccc1 | . | . | . | . | i | . | . | .
CN(CC(=O)Nc1ccccc1Oc1ccccc1)Cc1ccccc1F | i | -19.6 | i | -13* | i | 77.5%* | 47.0%* | 41.5%*
CC1CCN(CCOc2cccc(Br)c2)CC1 | i | -3.0 | i | i | i | . | . | .
COc1ccc2cc(CN(Cc3cccnc3)S(=O)(=O)c3ccccc3)c(=O)[nH]c2c1 | i | -15.8 | i | i | i | . | . | .
CSc1cccc(NS(=O)(=O)c2cn(C)cn2)c1 | i | -9.7 | i | i | i | . | . | .
CCCCNC(=S)N=Nc1c(O)n(Cc2ccccc2)c2ccccc12 | i | 3.0 | i | i | i | . | . | .

Screening results from PubChem BioAssay.
